# Compound activity as filed in PubChem.
# NS3 helicase inh = HCV NS3 helicase inhibition. NS3 helicase DNA unwinding, Cy5 molecular beacon fluorescence. inhibition, % at 10.9 µM. 0.56% of 290,000 active;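 active = inhibition above the mean of all tested compounds plus 3 SD, set per campaign, cut at about 35% in these data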
#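 Compound dosing – single dose, 10.9 µM nominal final, DMSO 0.8% final · System – NS3 helicase fragment of HCV · Buffer or medium – MOPS pH 6.5, MgCl2, DTT, Tween20, BSA · Signal – Cy5 beacon fluorescence read at start and 1 h · Also added – annealed dual-labelled DNA beacon duplex, ATP-started · Schedule – 1 h at 25 °C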
# UBC9 SUMO inh = blocks human SUMOylation mediated by UBC9. P63279. HTRF SUMOylation assay, SAE1/SAE2 + UBC9, in vitro. inhibition, % at 35 µM. 0.36% of 290,000 active. AID 2006; in the data active = inhibition above about 50%, passing the limit was not always enough
# Target sequence (P63279 whole entry, looked up): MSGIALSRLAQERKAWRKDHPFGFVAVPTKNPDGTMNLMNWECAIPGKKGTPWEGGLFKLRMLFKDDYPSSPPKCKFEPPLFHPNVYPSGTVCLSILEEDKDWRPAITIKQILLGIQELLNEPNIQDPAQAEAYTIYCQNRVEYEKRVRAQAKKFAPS
# VIM-2 inhibitor = blocks Pseudomonas aeruginosa VIM-2 metallo-beta-lactamase; purified VIM-2, nitrocefin hydrolysis, epi-absorbance fluorescence; inhibition, % at 5.6 µM; 0.89% of 290,000 active; AID 1527;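 active = inhibition above the mean of all tested compounds plus 3 SD, cutoff set per screening run, cut at about 7.5% in these data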;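 note: red hydrolysis product quenches plate fluorescence so inhibitors raise well fluorescence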
# FID counter = counter-screen for HCV NS3 helicase inhibitors: DNA intercalator displacement | DNA fluorescent intercalator displacement, fluorescence | inhibition, % at 7.9 µM | 0.17% of 290,000 active | AID 1845; in the data active = inhibition above about 37%;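 note: higher means more ethidium bromide displaced from hairpin DNA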
# IMP-1 inh-1 = inhibitors of Pseudomonas aeruginosa IMP-1 metallo-beta-lactamase; purified IMP-1, nitrocefin hydrolysis, epi-absorbance fluorescence; inhibition, % at 5.6 µM; 0.45% of 290,000 active; AID 1556;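 active = inhibition above the mean plus 3 SD of all compounds in the same screening run, cut at about 4.5% in these data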
#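 System: Purified IMP-1 | Read-out basis: Percent enzyme inhibition | Controls: IMP-1 with DMSO as 0%, enzyme-free DMSO as 100% | Replicates: One well per compound | Doses: 5.6 µM nominal single concentration | Detection: Epi-absorbance fluorescence, 480 nm excitation, 530 nm emission | Incubation: 25 °C, 15 min preincubation, 25 min reaction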
# IMP-1 inh-2 = blocks IMP-1 metallo-beta-lactamase in VIM-2 selectivity screen | shares compounds with VIM-2 inhibitor | purified IMP-1, nitrocefin hydrolysis, epi-absorbance fluorescence | inhibition, % at 5.6 µM | 1,300 tested, under 10 active | AID 1856; call rule not given here
# VIM-2 FRET inh = VIM-2 FRET inhibition, artifact counter-screen. shares compounds with VIM-2 inhibitor. purified VIM-2, CCF2 FRET substrate hydrolysis. inhibition, % at 5.6 µM. 23% of 1,300 active. AID 1857;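 active = inhibition above the mean of all tested compounds plus 3 SD, cut at about 19% in these data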
# TEM-1 counter = selectivity counter-screen for VIM-2 inhibitors: E. coli TEM-1 inhibitors; Purified TEM-1, nitrocefin hydrolysis, epi-absorbance fluorescence; inhibition, % at 5.6 µM; 3% of 1,300 active; shares compounds with VIM-2 inhibitor;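 active = inhibition above that campaign's mean inhibition plus 3 SD, cut at about 0.46% in these data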
# Target sequence (P62593 whole entry, looked up): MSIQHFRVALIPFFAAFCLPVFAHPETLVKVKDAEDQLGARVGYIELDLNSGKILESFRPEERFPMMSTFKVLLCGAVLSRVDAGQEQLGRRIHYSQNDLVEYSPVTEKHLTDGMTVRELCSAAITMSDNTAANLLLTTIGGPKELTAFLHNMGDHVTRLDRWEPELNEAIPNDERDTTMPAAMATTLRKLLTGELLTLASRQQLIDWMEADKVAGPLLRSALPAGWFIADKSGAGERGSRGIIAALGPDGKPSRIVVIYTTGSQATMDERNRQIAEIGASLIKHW
# VIM-2 confirm 2 = confirmation of P. aeruginosa VIM-2 metallo-beta-lactamase inhibitors | purified VIM-2, nitrocefin hydrolysis, epi-absorbance | 96% of 1,300 active | shares compounds with VIM-2 inhibitor | inhibition, % at 5.6 µM;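 active = inhibition of the VIM-2 beta-lactamase enzyme above about 11% from the earlier first-round screen, limit read from the data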
# A number is an active result; - = inactive; . = no result given. The list is not random: actives were taken first. Their share in the collection is about 2.1%.
SMILES,NS3 helicase inh,UBC9 SUMO inh,VIM-2 inhibitor,FID counter,IMP-1 inh-1,IMP-1 inh-2,VIM-2 FRET inh,TEM-1 counter,VIM-2 confirm 2
Cc1ccc(F)c(C2C3C=CCC(c4cccc(-c5ccc(N(C)C)cc5)c4)C3C(=O)N2Cc2ccccc2)c1 (stereo not given),.,-,.,.,.,.,.,.,.
Cc1cccn2c(=O)c3cc(C(=O)NCCN4CCOCC4)c(=N)n(CCc4ccccc4)c3nc12,-,-,-,-,-,.,.,.,.
Oc1ccc(N2CCN(c3ccnc4cc(Cl)ccc34)CC2)cc1,-,-,-,-,-,.,.,.,.
CC1CCCN(C(=O)c2cc3c(=O)n4ccccc4nc3s2)C1 (stereo not given),-,-,-,-,-,.,.,.,.
CN(C)CCN1C(=O)c2oc3ccc(F)cc3c(=O)c2C1c1ccncc1 (stereo not given),-,-,-,-,-,.,.,.,.
CCC(C)Nc1cc(C)c(C#N)c2nc3ccccc3n12 (stereo not given),-,-,28,-,-,-,-,-,38
Cc1cc(NCCCN(C)C)n2c(nc3ccccc32)c1C#N,-,-,57,-,-,-,-,-,65
Cc1cccc(-n2c(C)n[nH]c2=S)c1C,-,-,12,-,-,-,40,-,24
CCOC(=O)CC1C(=O)NCCN1C(=O)c1cc2c(=O)n3cccc(C)c3nc2s1 (stereo not given),-,-,14,-,-,-,-,-,26
Cc1c2c(n3c(nc4ccccc43)c1C#N)N(CCCN(C)C)CC2,-,-,32,-,-,-,-,-,48
COc1cccc(/C=C2/Sc3ccc(C(=O)NCCCN4CCCC4)cc3NC2=O)c1,-,-,16,-,-,-,43,-,28
Cc1ccc(NC(=O)/C=C/C(=O)O)c(NC(=O)c2ccccc2)c1,-,-,-,-,-,.,.,.,.
CCOc1ccc(CN(C)CC(=O)Nc2ccc3c(c2)CCC3)cc1OC,-,-,-,-,-,.,.,.,.
Cc1oc2ccc(Br)cc2c(=O)c1-c1nn[nH]n1,-,-,21,-,-,-,41,4.2,27
O=C1c2cccc3c(N4CCCCC4)ccc(c23)C(=O)N1CCO,-,-,13,-,-,-,-,-,25
Cc1cccn2c(=O)c3cc(C(=O)N4CCCC(C)C4)sc3nc12 (stereo not given),-,-,15,-,-,-,-,-,21
COc1ccccc1N(CC(=O)NCc1ccccc1C)S(=O)(=O)c1ccc(C)cc1,-,-,-,-,-,.,.,.,.
CCOC(=O)c1c(NC(=O)CN2C(=O)NC(C)(c3ccccc3)C2=O)sc(C)c1C (stereo not given),-,-,-,-,-,.,.,.,.
COc1ccc(Oc2cccc(Cl)c2CNC(=O)CCCC(=O)O)cc1,-,-,-,-,-,.,.,.,.
COc1cccc(Nc2cc(C)nc3ccccc23)c1,-,-,-,-,-,.,.,.,.
CN(C)S(=O)(=O)c1cccc(NC(=S)N/N=C/C2CC=CCC2)c1 (stereo not given),-,-,70.8,-,-,-,83.4,-,76.3
Clc1ccc(Nc2c3c(nc4ncnn24)CCC3)cc1,-,-,-,-,-,.,.,.,.
Cc1cccc(Nc2c3c(nc4ncnn24)CCC3)c1,-,-,13,-,-,-,-,-,29
Cc1cc(C)c2nc3nc(C)c(C)cc3c(N)c2c1,-,-,18,-,-,-,-,-,29
O=C1Nc2cc(C(=O)NCCCN3CCCC3)ccc2S/C1=C/c1ccccc1F,-,-,33,-,-,-,54,-,38
Cc1cc(Nc2ccc(C)c(C)c2)n2nc(C)nc2n1,-,-,16,-,-,-,-,-,34
CCCCC[n+]1cccc2c3ccccc3ccc21,-,-,-,-,-,.,.,.,.
